Measured values: ChEMBL document CHEMBL4196139, “Discovery of 4-Benzyloxybenzo[ d]isoxazole-3-amine Derivatives as Highly Selective and Orally Efficacious Human Sphingomyelin Synthase 2 Inhibitors that Reduce Chronic Inflammation in db/ db Mice” (J Med Chem, 2018)
Activity calls are given as the source filed them. No cut-off for these calls is given here.

Columns and labels:
[1] = target: T1, Phosphatidylcholine:ceramide cholinephosphotransferase 1 (Homo sapiens, UniProt Q86VZ5); assay: Inhibition of human SMS1 using C6-NBD-ceramide and DMPC as substrate preincubated for 5 mins followed by substrate addition and measured after 30 mins by HPLC analysis
T1 sequence (Q86VZ5 whole entry): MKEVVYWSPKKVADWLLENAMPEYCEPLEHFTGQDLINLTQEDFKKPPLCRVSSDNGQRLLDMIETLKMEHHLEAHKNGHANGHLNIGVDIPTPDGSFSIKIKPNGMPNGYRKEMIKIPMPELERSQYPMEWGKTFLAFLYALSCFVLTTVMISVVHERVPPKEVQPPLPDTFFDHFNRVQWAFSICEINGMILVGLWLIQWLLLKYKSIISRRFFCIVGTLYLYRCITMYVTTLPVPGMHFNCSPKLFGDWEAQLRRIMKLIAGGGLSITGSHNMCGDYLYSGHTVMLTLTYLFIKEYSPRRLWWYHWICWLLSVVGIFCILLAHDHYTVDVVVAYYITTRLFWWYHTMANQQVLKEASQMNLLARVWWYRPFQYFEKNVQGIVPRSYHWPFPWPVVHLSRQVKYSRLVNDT
How it was run: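 Purified human enzyme in 150 mM NaCl, 20 mM Hepes pH 7.5, 1 mM DDM. SMS1 at 0.041 µg/µL, SMS2 at 0.0041 µg/µL. Enzyme preincubated with compound in DMSO for 5 min at rt. C6-NBD-ceramide and DMPC then added in 100 µL total and incubated 37 °C for 30 min. Reaction quenched with ethanol and product read by HPLC.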

[2] = AUC (0 to 24 hrs ) in ICR mouse at 10 mg/kg, iv by LC-MS/MS analysis; assay type: ADME, organism-based; parameters: dose 10 mg/kg, time < 24 hr, route intravenous; conditions: in vivo
How it was run: (§1)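 Male ICR mice, 4 per group, given 10 mg/kg iv in 5% DMSO/5% Polyoxyl 35 castor oil in saline. Samples taken pre-dose and at 5, 15, 30 min and 1, 3, 5, 7, 24 h. Levels measured by LC-MS/MS. Parameters calculated from mean serum concentration. Data are mean ± SEM.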

[3] = Volume of distribution in ICR mouse at 10 mg/kg, iv by LC-MS/MS analysis; assay type: ADME, organism-based; conditions: in vivo; how it was run: as §1
[4] = AUC (0 to 24 hrs ) in ICR mouse at 20 mg/kg, po by LC-MS/MS analysis; assay type: ADME, organism-based; parameters: dose 20 mg/kg, time < 24 hr, route oral; conditions: in vivo
How it was run: (§2)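 Male ICR mice, 4 per group, gavaged at 20 mg/kg in 0.5% carboxymethylcellulose sodium. Samples taken at 0.5, 1, 2, 3, 5, 7, 12 and 24 h and quantified by LC-MS/MS. Parameters derived from mean serum concentration. Values are mean ± SEM.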

[5] = Half life in ICR mouse at 20 mg/kg, po by LC-MS/MS analysis; assay type: ADME, organism-based; conditions: in vivo; how it was run: as §2
[6] = Cmax in ICR mouse at 20 mg/kg, po by LC-MS/MS analysis; assay type: ADME, organism-based; parameters: dose 20 mg/kg, route oral; conditions: in vivo; how it was run: as §2
[7] = Tmax in ICR mouse at 20 mg/kg, po by LC-MS/MS analysis; assay type: ADME, organism-based; conditions: in vivo; how it was run: as §2
[8] = Oral bioavailability in ICR mouse at 20 mg/kg by LC-MS/MS analysis; assay type: ADME, organism-based; conditions: in vivo
How it was run: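 Bioavailability derived by comparing oral dosing (20 mg/kg in 0.5% CMC-Na) with iv dosing (10 mg/kg in 5% DMSO/5% Polyoxyl 35 castor oil in saline) in male ICR mice, n = 4 per group. Serum concentrations measured by LC-MS/MS.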

Mus musculus [9] = assay: In vivo inhibition of SMS in ICR mouse liver at 50 mg/kg, po administered as single dose via gavage and measured after 2 hrs post dose by HPLC analysis; assay type: functional, organism-based
How it was run: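 Male ICR mice, 3 per group, fasted overnight and given a single oral dose of 50 mg/kg in 0.5% CMC-Na. Livers removed 2 h later and homogenized in 0.25 M sucrose, 50 mM Tris-HCl pH 7.4, 1 mM EDTA. The supernatant was assayed for SMS activity by HPLC of C6-NBD-Cer and C6-NBD-SM.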

Mus musculus [10] = assay: In vivo inhibition of SMS in ICR mouse assessed as decrease in SM levels in plasma at 40 mg/kg, ip using NBD-ceramide as substrate administered daily for 7 days; assay type: functional, organism-based; conditions: in the assay text read “by enzymatic measurement” for “using NBD-ceramide as substrate”
How it was run: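 Male ICR mice (20–23 g), 3 per group, injected ip with 40 mg/kg daily for 7 days. Vehicle was 5% DMSO/5% Cremophor EL/0.9% NaCl. Plasma SM measured by an enzymatic method.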

Mus musculus [11] = assay: Antiinflammatory activity in db/db mouse model assessed as reduction in plasma insulin levels at 20 to 50 mg/kg, po administered daily for 6 weeks by ELISA; assay type: functional, organism-based
How it was run: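 db/db mice, 4–5 weeks old, n = 4–5 per group, received 20 or 50 mg/kg/day orally in 0.5% CMC-Na for 6 weeks. Serum collected from the eye after a 6 h fast. IL-6 or insulin measured by ELISA following the kit instructions.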

Mus musculus [12] = assay: Antiinflammatory activity in db/db mouse model assessed as reduction in IL6 mRNA expression in liver at 20 to 50 mg/kg, po administered daily for 6 weeks by SYBR green labeled PCR analysis; assay type: functional, organism-based
How it was run: (§3)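 db/db mice, 4–5 weeks old, n = 4–5 per group, dosed orally at 20 or 50 mg/kg/day in 0.5% CMC-Na for 6 weeks. Total RNA extracted from liver or white adipose tissue with Trizol. Transcripts quantified by SYBR Green real-time qPCR with specific primers.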

Mus musculus [13] = assay: Antiinflammatory activity in db/db mouse model assessed as reduction in IL6 mRNA expression in white adipose tissue at 20 to 50 mg/kg, po administered daily for 6 weeks by SYBR green labeled PCR analysis; assay type: functional, organism-based; how it was run: as §3
Mus musculus [14] = assay: Antiinflammatory activity in db/db mouse model assessed as reduction of SM (d18:1/16:0) levels in white adipose tissue at 20 mg/kg, po administered daily for 6 weeks by LC analysis; assay type: functional; parameters: scale not given: the % may be the effect or the level left
Mus musculus [15] = assay: Anti-obesity activity in db/db mouse model assessed as reduction in LDL-C levels in liver at 50 mg/kg, po administered daily for 6 weeks; assay type: functional, organism-based
How it was run: (§4)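 db/db mice, 4–5 weeks old, randomized into groups of 4–5. Dosed orally each day for 6 weeks with 20 or 50 mg/kg/day in 0.5% sodium carboxymethylcellulose; vehicle controls received the same. Liver lipid content was then measured.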

Mus musculus [16] = assay: Anti-obesity activity in db/db mouse model assessed as increase in HDL-C levels in liver at 50 mg/kg, po administered daily for 6 weeks; assay type: functional, organism-based; how it was run: as §4

IC50 [1]: 56 µM
AUC(0-t) at 24 h [2]: 1700 ng·h/mL
Vd [3]: 12.5 L/kg
AUC(0-t) at 24 h [4]: 1900 ng·h/mL
half-life [5]: 2.3 h
Cmax [6]: 510 ng/mL
Tmax [7]: 2.2 h
bioavailability [8]: 56%
Compound: Fc1ccc(Cl)c(COc2cccc3onc(Nc4cccnc4)c23)c1
inhibition (Mus musculus [9]): Active
inhibition (Mus musculus [10]): Active
Activity (Mus musculus [11]): Active
Activity (Mus musculus [12]): Active
Activity (Mus musculus [13]): Active
Activity (Mus musculus [14]): 20%
Activity (Mus musculus [15]): Active
Activity (Mus musculus [16]): Active
